# From ChEMBL document CHEMBL4028818, “Tricyclic 4,4-dimethyl-3,4-dihydrochromeno[3,4-d]imidazole derivatives as microsomal prostaglandin E2 synthase-1 (mPGES-1) inhibitors: SAR and in vivo efficacy in hyperalgesia pain model” (Bioorg Med Chem Lett, 2017)
# Legend:
# [1] = Plasma concentration in Dunkin Hartley guinea pig model of LPS-induced thermal hyperalgesia pain at 200 mg/kg, po qd measured 7 hrs post dose by LC/MS/MS analysis; type: ADME, organism-based, Cavia porcellus
# Summary of the method: (§1)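 In the guinea pig LPS thermal hyperalgesia model, plasma and CSF drug levels were measured at the pharmacodynamic time point after oral dosing. Concentrations are means of n = 8 animals per dose group.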
# [2] = Cmax in Guinea pig at 100 mg/kg, po; type: ADME, organism-based, Cavia porcellus; design: dose 100 mg/kg, route oral; conditions: in vivo
# Summary of the method: (§2)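 Single oral dose given to guinea pigs as a 0.5% methylcellulose suspension. Values are mean ± SD, n = 3.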
# Cavia porcellus = assay: Analgesic activity in Dunkin Hartley guinea pig hyperalgesia pain model assessed as inhibition of LPS-induced thermal hyperalgesia at 200 mg/kg, po qd administered 4 hrs prior to LPS stimulation measured after 4.5 hrs by plantar test relative to control; type: functional
# Summary of the method: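 LPS was injected into the guinea pig plantar to induce thermal hyperalgesia, and compound was given orally. Response is expressed as % hyperalgesia, with a saline-injected naive group as 0% and the vehicle-treated LPS group as 100%. Values are mean ± SEM, n = 8 per dose group.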
# [3] = biological target: T1, Prostaglandin E synthase (Homo sapiens) (UniProt O14684); assay: Inhibition of recombinant human mPGES-1 expressed in CHO cells assessed as reduction in PGE2 formation at 1 uM using PGH2 a substrate preincubated for 10 mins followed by substrate addition measured after 1 min relative to control; type: cell-based
# T1 sequence (whole entry): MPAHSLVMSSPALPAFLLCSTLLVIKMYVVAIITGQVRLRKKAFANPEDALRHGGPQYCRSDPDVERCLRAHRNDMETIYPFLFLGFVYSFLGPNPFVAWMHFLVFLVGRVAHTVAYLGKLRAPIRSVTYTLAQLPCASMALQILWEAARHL
# Summary of the method: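 mPGES-1 enzyme inhibition. % inhibition values are means of two experiments in duplicate. IC50 values were derived from graphs of at least two experiments in duplicate.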
# [4] = AUC (0 to 24 hrs) in Guinea pig at 100 mg/kg, po; type: ADME, organism-based, Cavia porcellus; design: time < 24 hr, dose 100 mg/kg, route oral; conditions: in vivo; summary of the method: as §2
# [5] = Drug uptake in CSF of Dunkin Hartley guinea pig model of LPS-induced thermal hyperalgesia pain at 200 mg/kg, po qd measured 7 hrs post dose by LC/MS/MS analysis; type: ADME, organism-based, Cavia porcellus, Cerebrospinal fluid; conditions: read-out: Drug uptake; summary of the method: as §1
# [6] = Tmax in Guinea pig at 100 mg/kg, po; type: ADME, organism-based, Cavia porcellus; conditions: in vivo; summary of the method: as §2
# [7] = Drug uptake in CSF of Dunkin Hartley guinea pig model of LPS-induced thermal hyperalgesia pain at 100 mg/kg, po qd measured 7 hrs post dose by LC/MS/MS analysis; type: ADME, organism-based, Cavia porcellus, Cerebrospinal fluid; conditions: read-out: Drug uptake; summary of the method: as §1
# [8] = Plasma concentration in Dunkin Hartley guinea pig model of LPS-induced thermal hyperalgesia pain at 100 mg/kg, po qd measured 7 hrs post dose by LC/MS/MS analysis; type: ADME, organism-based, Cavia porcellus; summary of the method: as §1
SMILES,concentration at 7 h [1],Cmax [2],inhibition in vivo at 200 mg/kg (Cavia porcellus),inhibition [3],AUC(0-t) at 24 h [4],concentration at 7 h [5],Tmax [6],concentration at 7 h [7],concentration at 7 h [8]
CC1(C)Oc2cc(-c3cccc(OC(F)(F)F)c3)ccc2-c2[nH]c(-c3c(F)cccc3Cl)nc21,7.5 to 7.54 µM,803 ng/mL,38%,97.9%,13400 ng·h/mL,0.00922 µM,24 h,,
CC1(C)Oc2cc(C#Cc3cc(Cl)ccc3F)ccc2-c2[nH]c(-c3c(F)cccc3Cl)nc21,,,,,,,,0.00263 µM,13.8 µM
